“Also recorded” adds a separate entry of the source.

Common to all, as to format: biochemical
The target of test [1] is T1, human liver CE, hCE1 (CES1) (Homo sapiens, UniProt P23141).
T1 sequence (P23141 18-567): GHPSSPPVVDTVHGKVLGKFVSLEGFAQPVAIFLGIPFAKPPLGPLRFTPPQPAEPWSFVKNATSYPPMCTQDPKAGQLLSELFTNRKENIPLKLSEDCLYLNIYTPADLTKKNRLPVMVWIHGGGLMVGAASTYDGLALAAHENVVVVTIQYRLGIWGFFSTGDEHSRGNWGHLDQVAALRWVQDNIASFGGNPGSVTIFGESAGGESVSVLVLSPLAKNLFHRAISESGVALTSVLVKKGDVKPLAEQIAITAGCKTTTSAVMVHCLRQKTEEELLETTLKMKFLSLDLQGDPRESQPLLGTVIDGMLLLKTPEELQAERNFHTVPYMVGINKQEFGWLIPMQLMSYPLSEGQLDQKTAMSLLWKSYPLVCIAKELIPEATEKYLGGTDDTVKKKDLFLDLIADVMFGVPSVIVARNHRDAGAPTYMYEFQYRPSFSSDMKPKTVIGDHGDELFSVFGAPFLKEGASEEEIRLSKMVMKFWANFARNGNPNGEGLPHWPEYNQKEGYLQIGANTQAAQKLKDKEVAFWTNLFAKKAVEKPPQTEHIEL
Briefly: Inhibition of hCE1 hydrolysis of 3. The conditions noted are these: for Ki: read-out: hCE1 Ki ± SE, substrate 3 (o-nitrophenyl acetate); for inhibition of hCE1 (in words): substrate 3.

Test [2] deals with T2, hiCE (Homo sapiens, UniProt O00748).
T2 sequence (O00748 27-559): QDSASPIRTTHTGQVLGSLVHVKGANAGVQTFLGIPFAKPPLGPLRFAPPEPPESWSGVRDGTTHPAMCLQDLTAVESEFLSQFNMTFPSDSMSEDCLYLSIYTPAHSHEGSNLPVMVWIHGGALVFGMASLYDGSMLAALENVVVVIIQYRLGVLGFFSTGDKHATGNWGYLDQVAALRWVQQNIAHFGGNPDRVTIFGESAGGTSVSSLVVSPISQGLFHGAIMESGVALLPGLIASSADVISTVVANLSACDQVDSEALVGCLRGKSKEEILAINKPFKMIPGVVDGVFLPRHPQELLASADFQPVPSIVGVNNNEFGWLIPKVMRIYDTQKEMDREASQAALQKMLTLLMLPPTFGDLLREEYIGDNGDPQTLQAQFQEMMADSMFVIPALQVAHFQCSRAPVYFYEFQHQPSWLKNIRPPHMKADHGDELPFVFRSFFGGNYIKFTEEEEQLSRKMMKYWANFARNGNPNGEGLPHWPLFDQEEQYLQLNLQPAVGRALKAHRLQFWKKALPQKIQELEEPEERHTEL
The test can be described thus: Inhibition of the metabolism of heroin and cocaine. As to conditions: data not shown; Hatfield et al, manuscript in preparation.

Test [3] addresses hBChE (Homo sapiens, UniProt P06276). Briefly: Inhibition of butyrylcholinesterase, butyrylthiocholine substrate. As to conditions: data not shown. The procedure, abridged: (§1)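 Purified human AChE and BChE were obtained commercially. Test compounds were dissolved in DMSO (stock typically 10mM) immediately before analysis. Inhibition was measured by the previously reported method, with acetylthiocholine as substrate for hAChE and butyrylthiocholine for hBChE.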

Test [4] deals with T3, human intestinal CE (hiCE, CES2) (Homo sapiens, UniProt O00748).
T3 sequence (O00748 27-559): T2 sequence (O00748 27-559)

Test [5] addresses hAChE (Homo sapiens, UniProt P22303). Briefly: Inhibition of acetylcholinesterase, acetylthiocholine substrate. As to conditions: data not shown. The procedure, abridged:
as §1

Sequence of hAChE (P22303 32-614): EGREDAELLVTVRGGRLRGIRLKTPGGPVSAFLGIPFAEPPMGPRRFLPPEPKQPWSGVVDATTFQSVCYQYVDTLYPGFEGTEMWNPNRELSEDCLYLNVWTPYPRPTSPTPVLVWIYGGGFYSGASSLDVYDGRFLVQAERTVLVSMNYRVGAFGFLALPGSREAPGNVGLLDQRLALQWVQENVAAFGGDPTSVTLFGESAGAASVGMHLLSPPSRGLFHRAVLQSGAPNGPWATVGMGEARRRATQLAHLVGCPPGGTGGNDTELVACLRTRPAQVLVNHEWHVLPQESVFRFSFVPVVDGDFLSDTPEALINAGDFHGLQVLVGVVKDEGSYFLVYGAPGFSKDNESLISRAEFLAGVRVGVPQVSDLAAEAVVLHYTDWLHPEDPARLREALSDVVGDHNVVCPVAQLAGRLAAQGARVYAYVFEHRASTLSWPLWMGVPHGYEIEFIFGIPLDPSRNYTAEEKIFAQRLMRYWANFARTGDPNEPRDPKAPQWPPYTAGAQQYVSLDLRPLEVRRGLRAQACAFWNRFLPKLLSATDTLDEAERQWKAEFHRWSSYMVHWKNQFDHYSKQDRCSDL
Sequence of hBChE (P06276 29-602): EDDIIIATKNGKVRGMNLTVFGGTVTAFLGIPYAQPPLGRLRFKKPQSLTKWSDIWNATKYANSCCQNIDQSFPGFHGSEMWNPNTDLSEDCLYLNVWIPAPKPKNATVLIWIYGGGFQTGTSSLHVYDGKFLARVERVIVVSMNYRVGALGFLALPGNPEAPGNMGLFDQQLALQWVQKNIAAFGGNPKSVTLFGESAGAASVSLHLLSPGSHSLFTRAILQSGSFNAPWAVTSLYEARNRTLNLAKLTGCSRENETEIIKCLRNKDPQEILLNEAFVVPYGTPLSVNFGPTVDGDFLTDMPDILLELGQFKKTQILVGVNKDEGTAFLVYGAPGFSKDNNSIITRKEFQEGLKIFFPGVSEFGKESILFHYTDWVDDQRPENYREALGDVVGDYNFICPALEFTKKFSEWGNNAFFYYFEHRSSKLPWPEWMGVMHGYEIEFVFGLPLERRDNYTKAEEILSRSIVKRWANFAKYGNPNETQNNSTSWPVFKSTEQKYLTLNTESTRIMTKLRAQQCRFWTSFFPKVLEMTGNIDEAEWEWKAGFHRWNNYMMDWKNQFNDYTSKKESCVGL

With “4,6-dimethyl-N1,N3- diphenylbenzene-1,3- disulfonamide [compound 4]”, the inhibitory constant (Ki) in test [1] is greater than 100 µM.
Turning to `O=S(=O)(Nc1ccc(NS(=O)(=O)c2cccc(Br)c2)cc1)c1cccc(Br)c1` [compound 18, N,N'-(1,4-phenylene)bis(3-bromobenzenesulfonamide)], the “inhibition of the metabolism of heroin and cocaine (in words)” value in test [2] is “can also inhibit the metabolism of heroin and cocaine”.
For `CNC(=O)c1ccc(S(=O)(=O)Nc2ccc(NS(=O)(=O)c3ccc(F)cc3)cc2)cc1` [compound 41, 4-(N-(4-(4-fluorophenylsulfonamido)phenyl)sulfamoyl)-N-methyl benzamide], the “inhibition of hBChE (in words)” value in test [3] was “inactive”. Also, in test [4] (substrate 3), the “inhibition of hiCE (in words)” value is “did not inhibit the enzyme; also recorded: do not inhibit hiCE; also recorded: inactive”. The “inhibition of hCE1 (in words)” value in test [1] is “inactive”. Moreover, the “inhibition of hAChE (in words)” value in test [5] is “inactive”.
Regarding “N,N'-(1,4-phenylene)bis(4-fluoro-2-methyl benzene sulfonamide) [compound 36]”, the Ki in test [4] (read-out: hiCE Ki ± SE, substrate 3 (o-nitrophenyl acetate)) was 0.273 ± 0.033 µM; in test [1], greater than 100 µM.
Take `O=C(O)c1ccc(S(=O)(=O)Nc2ccc(NS(=O)(=O)c3ccc(F)cc3)cc2)cc1` [compound 39, 4-(N-(4-(4-fluorophenylsulfonamido)phenyl)sulfamoyl) benzoic acid]: the “inhibition of hBChE (in words)” value in test [3] was “inactive”. Besides, the “inhibition of hiCE (in words)” value in test [4] (substrate 3) is “did not inhibit the enzyme; also recorded: do not inhibit hiCE; also recorded: inactive”. In test [1], the “inhibition of hCE1 (in words)” value was “inactive”. Besides, the “inhibition of hAChE (in words)” value in test [5] was “inactive”.
For the molecule `O=S(=O)(Nc1c(F)c(F)c(NS(=O)(=O)c2ccc(Br)cc2)c(F)c1F)c1ccc(Br)cc1` [compound 54, N,N'-(2,3,5,6-tetrafluoro-1,4-phenylene) bis(4-bromobenzenesulfonamide)], the “inhibition of the metabolism of heroin and cocaine (in words)” value in test [2] is “can also inhibit the metabolism of heroin and cocaine”.
In the case of `O=S(=O)(Nc1ccc(NS(=O)(=O)c2ccc(Cl)cc2)cc1)c1ccc(Cl)cc1` [compound 11, N,N'-(1,4-phenylene)bis(4-chlorobenzenesulfonamide)], the “fold more potent against hiCE than hCE1” value in test [4] (ratio of Ki values hCE1 vs hiCE, substrate 3) is reported as “over 250 fold”. Besides, the “inhibition of hCE1 (in words)” value in test [1] is on record as “weak activity”.
With `O=S(=O)(Nc1ccc(NS(=O)(=O)c2cc(Cl)c(Cl)cc2Cl)cc1)c1cc(Cl)c(Cl)cc1Cl` [compound 28, N,N'-(1,4-phenylene)bis(2,4,5-trichlorobenzenesulfonamide)], the “inhibition of hBChE (in words)” value in test [3] is “inactive”. In addition, the “inhibition of hiCE (in words)” value in test [4] (substrate 3) is “did not inhibit the enzyme; also recorded: loss of biological activity; also recorded: do not inhibit hiCE; also recorded: inactive”. Moreover, in test [1], the “inhibition of hCE1 (in words)” value was “inactive”. Besides, the “inhibition of hAChE (in words)” value in test [5] was “inactive”.
On to `O=S(=O)(Nc1ccc2c(c1)Cc1cc(NS(=O)(=O)c3ccccc3)ccc1-2)c1ccccc1` [compound 56], for which, in test [4] (comparison of inhibition constants of 8 and 56), the “fold more potent at inhibiting hiCE than compound 8” value is roughly 11 fold.

As a reminder, the Ki is the equilibrium dissociation constant of an inhibitor or competing ligand from its target.

Source of the values: article PMC2780016 (Journal of medicinal chemistry, 2009).
